These results are taken from ChEMBL document CHEMBL1165951, “Improved synthesis and in vitro/in vivo activities of natural product-inspired, artificial glutamate analogs” (Bioorg Med Chem, 2010).

Each structure is given as a SMILES string. Activity calls are given as the source filed them. The rule behind the calls is not given here.

One assay deals with Mus musculus. Description: Effect on neurological behavior in mouse assessed as induction of hyperactivity at 20 ug, icv up to 50 mins. Format: functional, organism-based. In short, it runs like this: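 Racemic analog given to mice as a single intracranial (ICV) injection of 20 μg/mouse. Behaviour was then observed, with the type and duration of any change in activity recorded. Animals were kept according to the NRC Guide for the Care and Use of Laboratory Animals.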

Assay [1] is filed under the species Rattus norvegicus. Description: Binding affinity to rat brain AMPA receptor at 10 uM by radioligand displacement assay. In short, it runs like this: (§1)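 Radioligand displacement at AMPA, kainate and NMDA ionotropic glutamate receptor sites in rat brain synaptic membranes, with test compound at 1 × 10−5 M.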
In general terms: Displacement assays read how much labelled ligand stays bound in the presence of the test substance.

Assay [2] is filed under the species Rattus norvegicus. Description: Binding affinity to rat brain kainate receptor at 10 uM by radioligand displacement assay. Summed up:
as §1

Assay [3] deals with Glutamate NMDA receptor (Rattus norvegicus) (UniProt P35439+Q00959+Q00960+Q00961+Q62645+Q8VHN2+Q9R1M7). Description: Binding affinity to rat brain NMDA receptor at 10 uM by radioligand displacement assay. In short, it runs like this:
as §1

For assay [4], the species on record is Rattus norvegicus. Description: Binding affinity to glutamate receptor in rat hippocampal neurons assessed as reduction of action potential firing frequency at 10 uM by current- and voltage-clump electrophysiological analysis. The class given is tissue-based. As to conditions: Hippocampus. Summed up:
(§2)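 Cultured hippocampal neurons were recorded by current clamp, read as action potential firing frequency, and by voltage clamp, read as charge transfer during spontaneous excitatory synaptic currents. The value is the percent reduction, n = 3.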

Assay [5] is filed under the species Rattus norvegicus. Description: Binding affinity to glutamate receptor in rat hippocampal neurons assessed as reduction of spontaneous excitatory synaptic current at 10 uM by current- and voltage-clump electrophysiological analysis. Format: tissue-based. The note with it: Hippocampus. In short, it runs like this: as §2

As to `O=C(O)C[C@]12O[C@@H]3[C@@H](O)[C@@H](O)CCN[C@@H]3[C@H]1CN[C@@H]2C(=O)O` (relative stereo), the outcome in the assay on Mus musculus was inactive.

With `O=C(O)C[C@]12O[C@@H]3[C@@H](O)[C@@H](O)CO[C@@H]3[C@H]1CN[C@@H]2C(=O)O`, the result (in the assay filed under Rattus norvegicus [1]; in the assay listed under Rattus norvegicus [2]; in assay [3]; in the assay with Mus musculus) was inactive.

`O=C(O)C[C@]12O[C@@H]3C=CCCO[C@@H]3[C@H]1CN[C@@H]2C(=O)O` (relative stereo): the result with Mus musculus was Active.

For `O=C(O)C[C@]12O[C@@H]3CCCCN[C@@H]3[C@H]1CN[C@@H]2C(=O)O` (relative stereo), in the assay on Mus musculus, the outcome was inactive.

In the case of `O=C(O)C[C@]12O[C@@H]3CCCN[C@@H]3[C@H]1CN[C@@H]2C(=O)O` (relative stereo), the outcome in the assay on Mus musculus was inactive.

In the case of `O=C(O)C[C@]12O[C@@H]3[C@@H](O)[C@@H](O)CN[C@@H]3[C@H]1CN[C@@H]2C(=O)O` (relative stereo), the outcome in the assay on Mus musculus was inactive.

For the compound `O=C(O)C[C@]12O[C@@H]3C=CCCN[C@@H]3[C@H]1CN[C@@H]2C(=O)O` (relative stereo), the result with Mus musculus was inactive.

In the case of `O=C(O)C[C@]12O[C@@H]3CCCO[C@@H]3[C@H]1CN[C@@H]2C(=O)O`, the outcome (in the assay listed under Rattus norvegicus [1]; in the assay listed under Rattus norvegicus [2]; in assay [3]) was inactive. For the same compound, the outcome in the assay with Mus musculus was Active.

For the compound `O=C(O)C[C@]12O[C@@H]3[C@@H](O)[C@@H](O)CCO[C@@H]3[C@H]1CN[C@@H]2C(=O)O`, the result (in the assay filed under Rattus norvegicus [1]; in the assay listed under Rattus norvegicus [2]; in assay [3]) was inactive. In addition, the outcome in the assay with Mus musculus was Active.

For `O=C(O)C[C@]12O[C@@H]3C=CCO[C@@H]3[C@H]1CN[C@@H]2C(=O)O` (relative stereo), in the assay with Mus musculus, the outcome was inactive.

With `O=C(O)C[C@]12O[C@@H]3CCCCO[C@@H]3[C@H]1CN[C@@H]2C(=O)O`, the outcome (in the assay listed under Rattus norvegicus [1]; in the assay listed under Rattus norvegicus [2]; in assay [3]) was inactive. In the assay on Mus musculus, the result was Active.

In the case of `O=C(O)C[C@]12O[C@@H]3C=CCN[C@@H]3[C@H]1CN[C@@H]2C(=O)O` (relative stereo), the inhibition – broadly, the change of the read-out against control, counted positive when it falls – was 52% in the assay listed under Rattus norvegicus [4] and 31% in the assay filed under Rattus norvegicus [5]. Besides, the outcome with Mus musculus was inactive.
